Laboratory results taken from ChEMBL document CHEMBL4732237, “Discovery of 4-alkoxy-2-aryl-6,7-dimethoxyquinolines as a new class of topoisomerase I inhibitors endowed with potent in vitro anticancer activity” (2021).

Tests used:
Type in all cases: functional
Conditions in all cases: read-out: GI
HOP-62 = assay: Growth inhibition of human HOP-62 cells at 10 uM incubated for 48 hrs by sulforhodamine B assay relative to control
Procedure, shortened: (§1)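 NCI-60 single-dose screen. Cells were grown in RPMI 1640 with 5% FBS and 2 mM L-glutamine and plated 24 h before drug addition. Compound was added at one concentration in DMSO-derived medium and incubated for 48 h at 37 °C in 5% CO2. Read-out was SRB protein stain at 515 nm. Result is percent growth versus the no-drug control and the time-zero cell count; values below 0 indicate lethality.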

SK-MEL-5 = assay: Growth inhibition of human SK-MEL-5 cells at 10 uM incubated for 48 hrs by sulforhodamine B assay relative to control
Procedure, shortened: (§2)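 NCI one-dose screen. Cells grown in RPMI 1640 with 5% FBS and 2 mM L-glutamine, plated and incubated 24 h at 37 °C, 5% CO2. DMSO-dissolved drug added, then 48 h further incubation. Adherent cells fixed with cold TCA, suspension cells fixed after settling. Stained with 0.4% SRB, absorbance read at 515 nm. Reported as percent growth relative to no-drug control and time-zero cell number.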

SK-MEL-2 = assay: Growth inhibition of human SK-MEL-2 cells at 10 uM incubated for 48 hrs by sulforhodamine B assay relative to control; procedure, shortened: as §2
Hs-578T = assay: Growth inhibition of human HS-578T cells at 10 uM incubated for 48 hrs by sulforhodamine B assay relative to control; procedure, shortened: as §1
RXF 393 = assay: Growth inhibition of human RXF 393 cells at 10 uM incubated for 48 hrs by sulforhodamine B assay relative to control; procedure, shortened: as §2
SR = assay: Growth inhibition of human SR cells at 10 uM incubated for 48 hrs by sulforhodamine B assay relative to control; procedure, shortened: as §2
KM12 = assay: Growth inhibition of human KM12 cells at 10 uM incubated for 48 hrs by sulforhodamine B assay relative to control; procedure, shortened: as §1
OVCAR-5 = assay: Growth inhibition of human OVCAR-5 cells at 10 uM incubated for 48 hrs by sulforhodamine B assay relative to control; procedure, shortened: as §2
MDA-MB-435 = assay: Growth inhibition of human MDA-MB-435 cells at 10 uM incubated for 48 hrs by sulforhodamine B assay relative to control; procedure, shortened: as §1
IGROV-1 = assay: Growth inhibition of human IGROV-1 cells at 10 uM incubated for 48 hrs by sulforhodamine B assay relative to control; procedure, shortened: as §1
SNB-19 = assay: Growth inhibition of human SNB-19 cells at 10 uM incubated for 48 hrs by sulforhodamine B assay relative to control; procedure, shortened: as §2
COLO 205 = assay: Growth inhibition of human COLO 205 cells at 10 uM incubated for 48 hrs by sulforhodamine B assay relative to control; procedure, shortened: as §1
UACC-62 = assay: Growth inhibition of human UACC-62 cells at 10 uM incubated for 48 hrs by sulforhodamine B assay relative to control
Procedure, shortened: (§3)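 NCI one-dose screen across a 59-line panel. Cells were grown in RPMI 1640 with 5% FBS and 2 mM L-glutamine, plated and pre-incubated 24 h, then exposed to drug for 48 h at 37 °C, 5% CO2. Adherent cells were fixed with cold TCA (10% final), stained with 0.4% SRB in 1% acetic acid and read at 515 nm. Result is percent growth relative to no-drug control and time-zero cell count.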

HL-60(TB) = assay: Growth inhibition of human HL-60(TB) cells at 10 uM incubated for 48 hrs by sulforhodamine B assay relative to control
Procedure, shortened: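 NCI-60 one-dose screen: same culture, 48 h drug exposure and SRB read-out. Reported as percent growth relative to no-drug control and to time-zero cell number; 0–100 means growth inhibition, below 0 means lethality.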

SNB-75 = assay: Growth inhibition of human SNB-75 cells at 10 uM incubated for 48 hrs by sulforhodamine B assay relative to control; procedure, shortened: as §2
K562 = assay: Growth inhibition of human K562 cells at 10 uM incubated for 48 hrs by sulforhodamine B assay relative to control; procedure, shortened: as §1
EKVX = assay: Growth inhibition of human EKVX cells at 10 uM incubated for 48 hrs by sulforhodamine B assay relative to control; procedure, shortened: as §1
OVCAR-8 = assay: Growth inhibition of human OVCAR-8 cells at 10 uM incubated for 48 hrs by sulforhodamine B assay relative to control; procedure, shortened: as §2
NCI-H226 = assay: Growth inhibition of human NCI-H226 cells at 10 uM incubated for 48 hrs by sulforhodamine B assay relative to control; procedure, shortened: as §2
T47D = assay: Growth inhibition of human T47D cells at 10 uM incubated for 48 hrs by sulforhodamine B assay relative to control; procedure, shortened: as §3
UO-31 = assay: Growth inhibition of human UO-31 cells at 10 uM incubated for 48 hrs by sulforhodamine B assay relative to control; procedure, shortened: as §3
MDA-MB-468 = assay: Growth inhibition of human MDA-MB-468 cells at 10 uM incubated for 48 hrs by sulforhodamine B assay relative to control; procedure, shortened: as §1
M14 = assay: Growth inhibition of human M14 cells at 10 uM incubated for 48 hrs by sulforhodamine B assay relative to control; procedure, shortened: as §1
LOX IMVI = assay: Growth inhibition of human LOX IMVI cells at 10 uM incubated for 48 hrs by sulforhodamine B assay relative to control; procedure, shortened: as §1
MCF7 = assay: Growth inhibition of human MCF7 cells at 10 uM incubated for 48 hrs by sulforhodamine B assay relative to control; procedure, shortened: as §1
MDA-MB-231 = assay: Growth inhibition of human MDA-MB-231 cells at 10 uM incubated for 48 hrs by sulforhodamine B assay relative to control; procedure, shortened: as §1
SF-539 = assay: Growth inhibition of human SF-539 cells at 10 uM incubated for 48 hrs by sulforhodamine B assay relative to control; procedure, shortened: as §2
NCI-H522 = assay: Growth inhibition of human NCI-H522 cells at 10 uM incubated for 48 hrs by sulforhodamine B assay relative to control; procedure, shortened: as §2
NCI/ADR-RES = assay: Growth inhibition of human NCI/ADR-RES cells at 10 uM incubated for 48 hrs by sulforhodamine B assay relative to control; procedure, shortened: as §2
NCI-H460 = assay: Growth inhibition of human NCI-H460 cells at 10 uM incubated for 48 hrs by sulforhodamine B assay relative to control; procedure, shortened: as §2
SF-295 = assay: Growth inhibition of human SF-295 cells at 10 uM incubated for 48 hrs by sulforhodamine B assay relative to control; procedure, shortened: as §2
PC-3 = assay: Growth inhibition of human PC-3 cells at 10 uM incubated for 48 hrs by sulforhodamine B assay relative to control; procedure, shortened: as §2
SK-MEL-28 = assay: Growth inhibition of human SK-MEL-28 cells at 10 uM incubated for 48 hrs by sulforhodamine B assay relative to control; procedure, shortened: as §2
SF-268 = assay: Growth inhibition of human SF-268 cells at 10 uM incubated for 48 hrs by sulforhodamine B assay relative to control; procedure, shortened: as §2
OVCAR-3 = assay: Growth inhibition of human OVCAR-3 cells at 10 uM incubated for 48 hrs by sulforhodamine B assay relative to control; procedure, shortened: as §2
SN12C = assay: Growth inhibition of human SN12C cells at 10 uM incubated for 48 hrs by sulforhodamine B assay relative to control; procedure, shortened: as §2

Measured: inhibition of growth at 10 µM

COc1cc2nc(-c3ccco3)cc(OCCCN3CCC(O)CC3)c2cc1OC
46%: HOP-62 | SK-MEL-5 | SK-MEL-2 | Hs-578T | RXF 393 | SR | KM12 | OVCAR-5 | MDA-MB-435 | IGROV-1 | SNB-19 | COLO 205 | UACC-62 | HL-60(TB) | SNB-75 | K562 | EKVX | OVCAR-8 | NCI-H226 | T47D | UO-31 | MDA-MB-468 | M14 | LOX IMVI | MCF7 | MDA-MB-231 | SF-539 | NCI-H522 | NCI/ADR-RES | NCI-H460 | SF-295 | PC-3 | SK-MEL-28 | SF-268 | OVCAR-3 | SN12C

COc1cc2nc(-c3ccc(Cl)cc3)cc(OCCN3CCC(O)CC3)c2cc1OC
3%: HOP-62 | SK-MEL-5 | SK-MEL-2 | Hs-578T | RXF 393 | SR | KM12 | OVCAR-5 | MDA-MB-435 | IGROV-1 | SNB-19 | COLO 205 | UACC-62 | HL-60(TB) | SNB-75 | K562 | EKVX | OVCAR-8 | NCI-H226 | T47D | UO-31 | MDA-MB-468 | M14 | LOX IMVI | MCF7 | MDA-MB-231 | SF-539 | NCI-H522 | NCI/ADR-RES | NCI-H460 | SF-295 | PC-3 | SK-MEL-28 | SF-268 | OVCAR-3 | SN12C

COc1cc2nc(-c3ccc(C(F)(F)F)cc3)cc(OCCN3CCCC3)c2cc1OC
13%: HOP-62 | SK-MEL-5 | SK-MEL-2 | Hs-578T | RXF 393 | SR | KM12 | OVCAR-5 | MDA-MB-435 | IGROV-1 | SNB-19 | COLO 205 | UACC-62 | HL-60(TB) | SNB-75 | K562 | EKVX | OVCAR-8 | NCI-H226 | T47D | UO-31 | MDA-MB-468 | M14 | LOX IMVI | MCF7 | MDA-MB-231 | SF-539 | NCI-H522 | NCI/ADR-RES | NCI-H460 | SF-295 | PC-3 | SK-MEL-28 | SF-268 | OVCAR-3 | SN12C

COc1cc2nc(-c3ccsc3)cc(OCCCN3CCC(O)CC3)c2cc1OC
32%: HOP-62 | SK-MEL-5 | SK-MEL-2 | Hs-578T | RXF 393 | SR | KM12 | OVCAR-5 | MDA-MB-435 | IGROV-1 | SNB-19 | COLO 205 | UACC-62 | HL-60(TB) | SNB-75 | K562 | EKVX | OVCAR-8 | NCI-H226 | T47D | UO-31 | MDA-MB-468 | M14 | LOX IMVI | MCF7 | MDA-MB-231 | SF-539 | NCI-H522 | NCI/ADR-RES | NCI-H460 | SF-295 | PC-3 | SK-MEL-28 | SF-268 | OVCAR-3 | SN12C
